“Also recorded” adds a separate entry of the source.
How the values were obtained:
[1] = target: T1, sfWDS (Spodoptera frugiperda, UniProt A0A2H1VC02); test: In vitro ubiquitination; assay type: biochemical; settings: listed as MS67
[2] = target: T1, sfWDS; test: Sf9 cell degradation assay; assay type: cell-based; settings: Sf9 cells
In short: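 Sf9 cells in ESF921 medium, split into 1e6-cell aliquots and treated 24 h with test compound or DMSO. For sfWDS, some treatments at 10 μM ± bortezomib 10 μM. Lysed in Tris-SDS, then acetone precipitation, urea reduction/alkylation, Trypsin/LysC digest and MCX cleanup. Stable-isotope peptide standards spiked in; targeted MS. Signal normalised to isotope and total peptide, as % of DMSO. n = 4. Dose-response by 4-parameter fit.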

[3] = tested on: Sf9 cells; test: PROTAC cellular permeability and distribution measured by LCMS; assay type: in vitro ADME, Spodoptera frugiperda; settings: 10 µM, 24 h
[4] = tested on: WDR5; settings: MV4-11 cells ref 34; cited from earlier work

## Cc1ncsc1-c1ccc([C@H](C)NC(=O)[C@@H]2C[C@@H](O)CN2C(=O)[C@@H](NC(=O)CNC(=O)c2ccc(F)c(-c3ccc(N4C[C@@H](C)N(C)[C@@H](C)C4)c(NC(=O)c4c[nH]c(=O)cc4C(F)(F)F)c3)c2)C(C)(C)C)cc1 [Compound 12]
[1]
  IVQ Y/N (ubiquitination of sfWDS): polyubiquitination of sfWDS was observed in a dose-dependent manner
[2]
  degradation of sfWDS in cell: did not demonstrate in cell degradation
[2]; listed as MS67
  degradation of sfWDS in cell: failed to prompt degradation of sfWDS; also recorded: did not show degradation in cells
[3]
  PROTAC in cells (of total PROTAC recovery, cells vs media): only detected at very low intracellular levels
[4]
  Dmax, degradation of WDR5: 94%
